Measured values from the array DNA melting data of Ke et al. (doi:10.1101/2024.01.08.574731).

Tests used:
[1] = folding enthalpy; higher = less favourable; fluorescence melt of hairpins on a sequencing array, two-state fit; conditions: sodium 0.088 M
Outline: (§1)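 Melting temperature and folding enthalpy were obtained by bootstrapped two-state fitting. Fits used Cy3 fluorescence of library hairpins with annealed Cy3 and quencher oligos on a sequenced MiSeq flow cell, imaged in 50 mM Na-HEPES pH 8.0, 25 mM NaCl in 2.5 °C steps up to 60 °C and normalised to pre-quench Cy3 and control constructs. Four replicates were combined by inverse-variance weighting, and fitted temperatures were raised by 9.35 °C to match UV melts.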

[2] = melting temperature; fluorescence melt of hairpins on a sequencing array, two-state fit, raised by 9.35 °C to match UV melts; conditions: sodium 0.088 M
Outline: as §1

Sequence	folding enthalpy [1] [kcal/mol]	Tm [2] [°C]
GTGCCCGAAAGGGAACAC ((((((....)))..)))	-15.2	52.5
GTGCCCGAAAGGGACCAC ((((((....)))..)))	-11.3	49.5
GTGCCGGGAAACCGGTGC (..((((....))))..)	-19.4	52.7
GTGCCTCGAAAGAGACAC (((.(((....))).)))	-42.5	52.6
GTGCCTCGAAAGAGCCAC (((.(((....))).)))	-21	43.2
GTGCGAGAAATCGCAC ((((((....))))))	-28	68.2
GTGCGAGGAAACTCGTGC (..((((....))))..)	-23.3	48.4
GTGCGAGGAAACTTGCGC (.((.((....)).)).)	-18.1	46
GTGCGCGAAAGCGCCAC ((((((....))).)))	-8.65	52.2
GTGCGCGAAAGCGGCCAC ((((((....)))..)))	-11.5	45.9
GTGCGCGAAAGCGGGCAC ((((((....)))..)))	-15.9	60.7
GTGCGCGAAAGCGTACAC ((((((....)))..)))	-11.9	60.5
GTGCGGCCGAAAGGCCAC (((..(((....))))))	-10.1	64.1
GTGCGGCGAAAGCCCCAC (((.(((....))).)))	-23	47.6
GTGCGGGGAAACCTGCGC (.((.((....)).)).)	-26.7	51.9
GTGCGTCGAAAGACCCAC (((.(((....))).)))	-26.2	45.8
GTGCGTGGAAACGTGCAC ((((..(....)..))))	-25.3	50.8
GTGCTACGAAAGTACCAC (((.(((....))).)))	-26	37.8
GTGCTAGGAAACTAGCAC (((((((....)))))))	-49.4	65
GTGCTAGGAAACTAGTAC ((.((((....)))).))	-33.5	44.9
GTGCTAGGAAACTGGTAC ((.(.((....)).).))	-18.9	32.6
GTGCTATCGAAAGATCAC (((..(((....))))))	-13	30.6
GTGCTCCGAAAGGACCAC (((.(((....))).)))	-27.5	45

Sequence	folding enthalpy [1] [kcal/mol]	Tm [2] [°C]
GTGCTCGAAAGAGCCCAC ((((((....)))..)))	-8.93	35.8
GTGCTCGAAAGAGTACAC ((((((....)))..)))	-14.3	49.7
GTGCTCGGAAACGGGCAC ((((.((....)).))))	-47	61.4
GTGCTGGAAACAGCAC ((((((....))))))	-33.2	67.6
GTGCTGGGAAACCAGTGC (..((((....))))..)	-27.9	47.5
GTGCTTGGAAACAGGCAC ((((.((....)).))))	-41	53.4
GTGGAACGAAAGTTCAC (((.(((....))))))	-11.2	44.9
GTGGAAGAAATTCCAC ((((((....))))))	-34.8	51.8
GTGGAAGGAAACTTCCAC (((((((....)))))))	-42.7	62
GTGGAATCGAAAGATCAC (((..(((....))))))	-19.2	33.9
GTGGACCGAAAGGTACAC (((.(((....))).)))	-30.4	67
GTGGACCGAAAGGTCAC (((.(((....))))))	-10.4	53.7
GTGGACCGAAAGGTGCAC (((.(((....))).)))	-24.7	67.3
GTGGACGAAAGTCAACAC ((((((....)))..)))	-15.3	45.9
GTGGACGAAAGTCACAC ((((((....))).)))	-20.9	50
GTGGACGAAAGTCGCCAC ((((((....)))..)))	-18	43
GTGGACGAAAGTCGTCAC ((((((....)))..)))	-16.3	40.1
GTGGACGAAAGTCTACAC ((((((....)))..)))	-16.3	51.2
GTGGACGAAAGTCTCCAC ((((((....)))..)))	-17.2	38.8
GTGGACGGAAACGTCCGC (.(((((....))))).)	-18.4	62
GTGGACGGAAACGTTCAC (((.(((....))).)))	-42.2	55
GTGGAGAAATCCAC (((((....)))))	-25.7	49.3
GTGGAGGGAAACCTCTGC (..((((....))))..)	-19.2	37.6

Sequence	folding enthalpy [1] [kcal/mol]	Tm [2] [°C]
GTGGATGCGAAAGCACAC (((..(((....))))))	-17.9	45.4
GTGGATGGAAACGTTCAC (((.(.(....).).)))	-16.7	32.4
GTGGCACGAAAGTGTCAC (((.(((....))).)))	-42	67.2
GTGGCAGGAAACCACCAC ((((..(....)..))))	-22.5	35
GTGGCAGGAAACTACCAC ((((.((....)).))))	-34.2	44.6
GTGGCCACGAAAGTGCAC (((..(((....))))))	-12.5	38.1
GTGGCCCCGAAAGGGCAC (((..(((....))))))	-15	57.5
GTGGCCGAAAGGCGCAC ((((((....))).)))	-13.9	56.3
GTGGCCGAAAGGCGTCAC ((((((....)))..)))	-12.2	43.5
GTGGCCGGAAACGGCTAC ((.((((....)))).))	-20.4	60.3
GTGGCCGGAAACGGTCAC (((.(((....))).)))	-37.2	66.1
GTGGCCGGAAACGGTCGC (.(.(((....))).).)	-39.5	53.4
GTGGCGACGAAAGTCCAC (((..(((....))))))	-17.3	42.8
GTGGCGGGAAACCGCCGC (.(((((....))))).)	-14.9	66.6
GTGGCGGGAAACCGTCAC (((.(((....))).)))	-40.6	63.5
GTGGCTCGAAAGAGTCAC (((.(((....))).)))	-49.6	63.8
GTGGGACGAAAGTCACAC (((.(((....))).)))	-29.6	68.9
GTGGGAGGAAACTTCCGC (.((.((....)).)).)	-23.9	40.6
GTGGGCCGAAAGGCCAC (((.(((....))))))	-10.7	64.9
GTGGGCGAAAGCCGACAC ((((((....)))..)))	-13.6	53.8
GTGGGCGAAAGCCTACAC ((((((....)))..)))	-11.9	55.1
GTGGGCGAAAGCCTCCAC ((((((....)))..)))	-11.7	37.6
GTGGGCGAAAGCCTTCAC ((((((....)))..)))	-12.7	33.1

Sequence	folding enthalpy [1] [kcal/mol]	Tm [2] [°C]
GTGGGGAAACCCAC (((((....)))))	-25.7	62
GTGGGGGCGAAAGCCCAC (((..(((....))))))	-15.1	65.5
GTGGGTACGAAAGTACAC (((..(((....))))))	-31.6	55
GTGGGTCGAAAGACTCAC (((.(((....))).)))	-40.4	59
GTGGGTGCGAAAGCACAC (((..(((....))))))	-17.5	64.2
GTGGGTGGAAACACCTAC ((.((((....)))).))	-21.3	51
GTGGGTGGAAACACCTGC (..((((....))))..)	-14.7	43
GTGGTAACGAAAGTTCAC (((..(((....))))))	-10.7	35.7
GTGGTAGCGAAAGCTCAC (((..(((....))))))	-18.1	43.8
GTGGTCGAAAGACCCCAC ((((((....)))..)))	-9.79	38
GTGGTCGAAAGACCGCAC ((((((....)))..)))	-11.6	55.6
GTGGTCGAAAGACGCAC ((((((....))).)))	-16.3	49.3
GTGGTCGAAAGACGGCAC ((((((....)))..)))	-16.8	38.5
GTGGTCGAAAGACTCAC ((((((....))).)))	-19.6	46.2
GTGGTCGCGAAAGCGCAC (((..(((....))))))	-12.4	44.9
GTGGTCGGAAACGACTAC ((.((((....)))).))	-30	53.7
GTGGTCGGAAACGATCGC (.(.(((....))).).)	-22.4	46.1
GTGGTCTCGAAAGAGCAC (((..(((....))))))	-25.9	48.8
GTGGTGGGAAACCACCGC (.(((((....))))).)	-29.4	60.5
GTGGTGGGAAACCACTAC ((.((((....)))).))	-22.5	56.1
GTGGTGGGAAACCACTGC (..((((....))))..)	-24.2	55.1
GTGGTTCGAAAGAATCAC (((.(((....))).)))	-47.5	53.7
